Measured values published in ChEMBL document CHEMBL4622996, “Discovery of Vixotrigine: A Novel Use-Dependent Sodium Channel Blocker for the Treatment of Trigeminal Neuralgia” (ACS Med Chem Lett, 2020).
The source made the active and inactive calls. The calls are words filed in the database; no cut-off is given here.

Key:
[1] = target: T1, Sodium channel protein type 3 subunit alpha (Homo sapiens, UniProt Q9NY46); assay: Inhibition of Nav1.3 (unknown origin) expressed in HEK293 cells assessed as 15% inhibition of sodium current incubated for 3 to 3.5 mins by electrophysiology assay; type: cell-based
Procedure, shortened: (§1)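 HEK293 cells stably expressing NaV1.3, grown in DMEM-F12 with 10% FBS at 37 °C, dissociated at 50–70% confluency; IonWorksHT planar patch clamp at 21–23 °C, amphotericin perforated access; intracellular K-gluconate 100, KCl 40, MgCl2 3.2, EGTA 3, HEPES 5 mM, pH 7.3.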
Target sequence in this assay (Q9NY46 whole entry, looked up): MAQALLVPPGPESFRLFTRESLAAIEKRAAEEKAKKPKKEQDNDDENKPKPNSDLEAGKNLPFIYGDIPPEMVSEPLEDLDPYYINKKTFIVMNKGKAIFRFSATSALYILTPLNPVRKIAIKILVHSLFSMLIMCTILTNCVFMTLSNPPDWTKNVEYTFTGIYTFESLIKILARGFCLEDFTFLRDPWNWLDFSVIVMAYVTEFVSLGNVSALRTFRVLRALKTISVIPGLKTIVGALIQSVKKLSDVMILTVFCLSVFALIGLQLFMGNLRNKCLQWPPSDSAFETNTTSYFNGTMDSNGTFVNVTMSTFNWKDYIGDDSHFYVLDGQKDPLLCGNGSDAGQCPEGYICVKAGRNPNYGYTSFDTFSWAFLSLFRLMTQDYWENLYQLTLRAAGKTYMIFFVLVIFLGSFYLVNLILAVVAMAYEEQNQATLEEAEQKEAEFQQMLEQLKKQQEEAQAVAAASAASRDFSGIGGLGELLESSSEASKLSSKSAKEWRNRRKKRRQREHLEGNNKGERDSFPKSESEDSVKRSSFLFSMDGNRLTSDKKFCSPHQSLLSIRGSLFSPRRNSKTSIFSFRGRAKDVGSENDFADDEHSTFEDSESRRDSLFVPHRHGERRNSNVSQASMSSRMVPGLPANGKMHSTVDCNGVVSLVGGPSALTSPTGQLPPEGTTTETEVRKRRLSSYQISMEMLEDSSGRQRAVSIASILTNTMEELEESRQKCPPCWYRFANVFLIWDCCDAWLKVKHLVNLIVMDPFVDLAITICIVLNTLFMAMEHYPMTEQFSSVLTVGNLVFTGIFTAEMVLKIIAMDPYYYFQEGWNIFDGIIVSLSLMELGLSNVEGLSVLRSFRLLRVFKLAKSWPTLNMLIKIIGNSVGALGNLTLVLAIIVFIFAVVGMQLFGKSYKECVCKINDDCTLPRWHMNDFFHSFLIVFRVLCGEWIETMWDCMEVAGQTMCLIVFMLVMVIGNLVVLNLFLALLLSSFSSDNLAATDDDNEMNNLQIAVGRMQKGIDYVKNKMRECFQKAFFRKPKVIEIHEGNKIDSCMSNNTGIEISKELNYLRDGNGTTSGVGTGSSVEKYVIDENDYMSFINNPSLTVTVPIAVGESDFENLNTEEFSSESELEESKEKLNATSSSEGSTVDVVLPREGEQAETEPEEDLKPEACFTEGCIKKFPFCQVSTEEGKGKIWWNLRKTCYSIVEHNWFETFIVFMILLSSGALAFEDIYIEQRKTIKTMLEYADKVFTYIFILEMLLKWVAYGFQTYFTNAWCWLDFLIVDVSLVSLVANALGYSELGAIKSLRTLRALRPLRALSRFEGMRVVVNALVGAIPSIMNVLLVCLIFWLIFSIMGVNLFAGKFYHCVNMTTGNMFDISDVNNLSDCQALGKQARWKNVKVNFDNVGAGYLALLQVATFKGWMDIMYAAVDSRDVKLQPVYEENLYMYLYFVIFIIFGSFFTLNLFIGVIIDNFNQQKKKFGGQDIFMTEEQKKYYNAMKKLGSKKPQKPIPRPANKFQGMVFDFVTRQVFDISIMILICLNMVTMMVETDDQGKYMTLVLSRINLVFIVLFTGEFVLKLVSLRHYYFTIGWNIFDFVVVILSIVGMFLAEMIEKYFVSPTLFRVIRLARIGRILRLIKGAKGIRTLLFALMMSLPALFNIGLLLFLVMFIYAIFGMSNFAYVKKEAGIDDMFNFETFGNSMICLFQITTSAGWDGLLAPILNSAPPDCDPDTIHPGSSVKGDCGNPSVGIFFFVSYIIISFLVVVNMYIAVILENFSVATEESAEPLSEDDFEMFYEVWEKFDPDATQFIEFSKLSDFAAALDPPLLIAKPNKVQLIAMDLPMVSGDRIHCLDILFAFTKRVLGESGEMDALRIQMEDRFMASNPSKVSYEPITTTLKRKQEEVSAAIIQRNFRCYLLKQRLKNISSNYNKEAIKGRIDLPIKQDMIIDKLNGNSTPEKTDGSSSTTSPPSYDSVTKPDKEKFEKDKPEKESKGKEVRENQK

[2] = target: Voltage-gated inwardly rectifying potassium channel KCNH2 (Homo sapiens, UniProt Q12809); assay: Inhibition of human ERG; conditions: for inhibition (INH): human
[3] = target: T1, Sodium channel protein type 3 subunit alpha; assay: Inhibition of Nav1.3 (unknown origin) expressed in HEK293 cells assessed as inhibition of sodium current incubated for 3 to 3.5 mins by electrophysiology assay; type: cell-based; procedure, shortened: as §1
Target sequence in this assay (Q9NY46 whole entry): as the sequence (Q9NY46 whole entry, looked up) above

[4] = Oral bioavailability in rat at 3 mg/kg; type: ADME, organism-based; conditions: in vivo
[5] = Total blood clearance in rat blood at 0.5 mg/kg, iv; type: ADME, organism-based
[6] = Ratio of drug level in brain to blood in rat; type: ADME, tissue-based; conditions: read-out: Kbb
[7] = species: Homo sapiens; assay: Selectivity ratio of UD15 to IC50 of Nav1.3 (unknown origin) expressed in HEK293 cells; type: cell-based
[8] = Fraction unbound in rat brain; type: ADME, tissue-based
[9] = Fraction unbound in rat blood; type: ADME, tissue-based
[10] = Fraction unbound in rat plasma; type: ADME, cell-free
[11] = system: Rattus norvegicus; assay: Antinociceptive activity in rat model of chronic constriction injury-induced neuropathic pain assessed as inhibition of CCI-induced mechanical allodynia at 30 mg/kg, po BID administered 22 days post surgery and measured on day 1, 6 and 8; type: functional, organism-based
Procedure, shortened: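 Chronic constriction injury model of neuropathic pain. Dosed orally twice daily as the positive-control arm of a study that also tested 0.5 and 5 mg/kg oral BID groups. Dosing started during day 22. Mechanical allodynia was measured on dosing days 1, 6 and 8.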

Voltage-gated inwardly rectifying potassium channel KCNH2, sequence (Q12809 whole entry): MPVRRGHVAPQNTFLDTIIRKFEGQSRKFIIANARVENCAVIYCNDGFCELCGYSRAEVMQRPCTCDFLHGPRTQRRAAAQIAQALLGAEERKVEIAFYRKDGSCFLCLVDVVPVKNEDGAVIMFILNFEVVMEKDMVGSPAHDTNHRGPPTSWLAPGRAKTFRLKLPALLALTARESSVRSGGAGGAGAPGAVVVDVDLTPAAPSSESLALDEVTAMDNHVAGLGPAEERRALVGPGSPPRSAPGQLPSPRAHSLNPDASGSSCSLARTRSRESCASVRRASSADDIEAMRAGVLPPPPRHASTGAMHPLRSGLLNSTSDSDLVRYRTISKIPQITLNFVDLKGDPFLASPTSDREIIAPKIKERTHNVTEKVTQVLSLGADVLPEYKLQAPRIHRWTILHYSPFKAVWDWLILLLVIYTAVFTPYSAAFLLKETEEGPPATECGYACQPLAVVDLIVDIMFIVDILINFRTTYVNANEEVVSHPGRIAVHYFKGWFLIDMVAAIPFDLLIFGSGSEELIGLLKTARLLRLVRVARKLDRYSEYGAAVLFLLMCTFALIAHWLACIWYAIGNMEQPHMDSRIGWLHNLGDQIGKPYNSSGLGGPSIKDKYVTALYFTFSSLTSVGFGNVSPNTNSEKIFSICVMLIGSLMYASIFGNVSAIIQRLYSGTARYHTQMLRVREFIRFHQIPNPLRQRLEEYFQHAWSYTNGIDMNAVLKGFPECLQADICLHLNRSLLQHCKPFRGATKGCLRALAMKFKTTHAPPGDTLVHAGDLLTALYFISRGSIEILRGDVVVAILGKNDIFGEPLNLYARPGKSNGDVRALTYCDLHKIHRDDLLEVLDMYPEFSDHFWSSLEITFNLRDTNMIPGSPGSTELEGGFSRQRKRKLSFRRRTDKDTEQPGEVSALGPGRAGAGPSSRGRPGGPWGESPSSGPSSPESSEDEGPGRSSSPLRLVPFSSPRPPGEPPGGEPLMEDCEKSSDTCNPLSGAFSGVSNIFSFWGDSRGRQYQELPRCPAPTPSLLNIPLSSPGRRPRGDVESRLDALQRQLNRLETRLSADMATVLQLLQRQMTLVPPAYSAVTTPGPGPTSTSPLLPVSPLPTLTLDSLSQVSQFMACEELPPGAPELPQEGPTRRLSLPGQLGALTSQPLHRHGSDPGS

Row | SMILES | log(activity) [1] | IC50 [2] | IC50 [3] | Selectivity ratio [7] | further results
1 | NC(=O)[C@H]1CC[C@@H](c2ccc(OCc3ccccc3F)cc2)N1 | -5.4 | 10 µM | 63.1 µM |  | 
2 | NC(=O)[C@@H]1CC[C@H](c2ccc(OCc3ccc(F)cc3)cc2)N1 | -5 | 7.94 µM | > 63.1 µM |  | bioavailability [4]: 31%; clearance [5]: 91 mL/min/kg; Kp [6]: 3.5
3 | C[C@@H](C(N)=O)N1CCCC1c1ccc(OCc2ccccc2F)cc1 (some centres not stated) [listing 1 of 2 here] | -5.5 |  |  | 14 | 
4 | O=C1NCCC1NCc1ccc(OCc2ccccc2F)cc1 (configuration not stated) | -4.8 |  | 126 µM | 8 | 
5 | NC(=O)[C@H]1CCC[C@@H](c2ccc(OCc3cccc(F)c3)cc2)N1 (stereo in doubt) | -5.4 | 3.16 µM | 39.8 µM | 11 | 
6 | C[C@H](NC1CCOc2cc(OCc3ccccc3F)ccc21)C(N)=O (some centres not stated) |  |  | > 79.4 µM |  | 
7 | N#Cc1cccc(COc2ccc([C@H]3CC[C@@H](C(N)=O)N3)cc2)c1 | -5.2 |  | > 63.1 µM |  | 
8 | CC(C(N)=O)N1CCOc2cc(OCc3ccccc3F)ccc2C1 (configuration not stated) | -4.6 |  | > 63.1 µM |  | 
9 | NC(=O)[C@@H]1CC[C@@H](c2ccc(OCc3ccccc3F)cc2)N1 | -5.5 | 5.01 µM | 100 µM |  | 
10 | CN1[C@@H](c2ccc(OCc3ccccc3F)cc2)CC[C@H]1C(N)=O | -4.4 | 50.1 µM | > 100 µM | 2 | 
11 | C[C@@H](C(N)=O)N1CCCC1c1ccc(OCc2ccccc2F)cc1 (single isomer, unassigned; isomer 2) [listing 1 of 2 here] |  |  | 39.8 µM |  | 
12 | NC(=O)[C@@H]1CCCN1Cc1ccc(OCc2ccccc2F)cc1 | -5.8 |  | 79.4 µM | 64 | inhibition (INH) [2]: Active
13 | NC(=O)CN1CCCc2cc(OCc3ccccc3F)ccc2C1 |  |  | > 79.4 µM |  | 
14 | NC(=O)[C@@H]1CSc2cc(OCc3ccccc3F)ccc2CN1 | -4.7 |  | > 100 µM |  | 
15 | C[C@@H](C(N)=O)N1CCCC1c1ccc(OCc2ccccc2F)cc1 (some centres not stated) [listing 2 of 2 here] |  |  | 50.1 µM |  | inhibition (INH) [2]: Active
16 | C[C@@H](C(N)=O)N1CCc2cc(OCc3ccccc3F)ccc2C1 |  |  | > 79.4 µM |  | 
17 | NC(=O)[C@@H]1CC[C@H](c2ccc(Oc3cccc(F)c3)cc2)N1 | -5.5 | 7.94 µM | 100 µM | 29 | 
18 | NC(=O)[C@@H]1CC[C@H](c2ccc(OCc3ccccc3F)cc2F)N1 | -5.6 | 12.6 µM | > 100 µM | 42 | fraction unbound [8]: 0.009
19 | NC(=O)CN1CCOc2cc(OCc3ccccc3)ccc2C1 |  |  | > 79.4 µM |  | 
20 | NC(=O)C1CCC(c2ccc(OCc3ccccc3F)cc2)N1 (configuration not stated) | -5.4 |  | 63.1 to 100 µM |  | 
21 | CNC(=O)[C@@H]1CC[C@H](c2ccc(OCc3ccccc3F)cc2)N1 | -5.3 | 25.1 µM | > 63.1 µM |  | fraction unbound [8]: 0.015
22 | NC(=O)CNCc1ccc(OCc2ccccc2F)cc1 | -5.4 |  | 50.1 µM | 11 | 

Row | SMILES | log(activity) [1] | IC50 [2] | IC50 [3] | Selectivity ratio [7] | further results
23 | N#Cc1ccccc1Oc1ccc([C@H]2CC[C@@H](C(N)=O)N2)cc1 | -4.6 | 3.98 µM | > 100 µM |  | fraction unbound [8]: 0.076; fraction unbound [9]: 0.12
24 | N#Cc1ccc(COc2ccc([C@H]3CC[C@@H](C(N)=O)N3)cc2)cc1 | -5 | 7.94 µM | > 63.1 µM |  | 
25 | NC(=O)CNC1CCc2cc(OCc3ccccc3F)ccc21 (configuration not stated) | -5.5 |  | 31.6 µM | 1.3 | inhibition (INH) [2]: Active
26 | NC(=O)[C@@H]1CC[C@H](c2ccc(OCc3ccccc3F)cn2)N1 | -4.8 | 15.8 µM | 63.1 µM | 6 | 
27 | NC(=O)CN1Cc2ccc(OCc3ccccc3F)cc2C1 |  |  | > 100 µM |  | 
28 | NC(=O)[C@@H]1CCC[C@H](c2ccc(OCc3cccc(F)c3)cc2)N1 (stereo in doubt) | -5.4 | 31.6 µM | 39.8 µM | 7 | fraction unbound [8]: 0.01; fraction unbound [10]: 0.04
29 | NC(=O)[C@@H]1CC[C@H](c2ccc(Oc3ccccc3)cc2)N1 | -5.4 | 12.6 µM | 100 µM | 31 | bioavailability [4]: 25%; clearance [5]: 40 mL/min/kg; Kp [6]: 4.8
30 | NCC1(CC(=O)O)CCCCC1 |  |  |  |  | Activity [11]: Active
31 | O=C1CN(Cc2ccc(OCc3ccccc3F)cc2)CCN1 |  |  | > 79.4 µM |  | 
32 | NC(=O)[C@H]1CC[C@H](c2ccc(OCc3ccccc3F)cc2)N1 | -5.4 | 6.31 µM | > 79.4 µM |  | 
33 | C[C@@H](C(N)=O)N1CCCC1c1ccc(OCc2ccccc2F)cc1 (single isomer, unassigned; isomer 2) [listing 2 of 2 here] | -5.9 |  |  | 29 | 
34 | NC(=O)[C@@H]1CC[C@H](c2cccc(Oc3ccccc3)c2)N1 | -4.7 | 63.1 µM | > 100 µM |  | 
35 | NC(=O)[C@@H]1CC[C@H](c2ccc(OCc3ccccc3)cc2)N1 | -5.6 | 7.94 µM | > 63.1 µM | 37 | 
36 | C[C@@H](Oc1ccc([C@H]2CC[C@@H](C(N)=O)N2)cc1)c1ccccc1 | -5.5 | 3.98 µM | 31.6 µM | 9 | 
37 | N#Cc1ccccc1COc1ccc([C@H]2CC[C@@H](C(N)=O)N2)cc1 | -5.3 | 15.8 µM | > 63.1 µM |  | bioavailability [4]: 39%; clearance [5]: 37 mL/min/kg; Kp [6]: 0.8; fraction unbound [8]: 0.063; fraction unbound [10]: 0.12
38 | COc1cc([C@H]2CC[C@@H](C(N)=O)N2)ccc1OCc1ccccc1F | -5.2 | 3.98 µM | 63.1 µM | 10 | fraction unbound [8]: 0.033
39 | NC(=O)[C@@H]1CC[C@H](c2ccc(Oc3ccc(F)cc3)cc2)N1 | -5.3 | 5.01 µM | > 100 µM |  | fraction unbound [8]: 0.016; fraction unbound [10]: 0.11
40 | NC(=O)[C@@H]1CSC[C@H](c2ccc(OCc3cccc(F)c3)cc2)N1 (racemic) | < -4.05 |  | > 89.1 µM |  | 
41 | N#Cc1cc([C@H]2CC[C@@H](C(N)=O)N2)ccc1OCc1ccccc1F | -4.8 |  | > 50.1 µM |  | 
42 | NC(=O)C1Cc2cc(OCc3ccccc3F)ccc2CN1 (configuration not stated) | -4.8 |  | 20 µM | 1.3 | 
43 | NC(=O)[C@@H]1CC[C@H](c2ccc(OCc3cccc(F)c3)cc2)N1 | -5.5 | 3.16 µM | > 100 µM |  | fraction unbound [8]: 0.01; fraction unbound [10]: 0.033
44 | C[C@H](NC1CCCc2cc(OCc3ccccc3F)ccc21)C(N)=O (some centres not stated) | -5.6 |  | 63.1 µM | 24 | inhibition (INH) [2]: Active
